Measured values as given in ChEMBL document CHEMBL4406923, “New Potent DOT1L Inhibitors for in Vivo Evaluation in Mouse” (ACS Med Chem Lett, 2019).
One block for each compound: values may come before it. Activity calls are given as the source filed them. The calls are words filed in the database; no cut-off is given here.

Key:
Mus musculus [1] = assay: In vivo inhibition of DOT1L in C57BL/6 mouse xenografted with human MV4-11 cells assessed as reduction in MEIS1 gene expression at 200 mg/kg, administered twice daily for 23 days by qPCR analysis; type: functional, organism-based
[2] = Oral bioavailability in C57BL/6 mouse at 3 mg/kg measured upto 24 hrs by LC-MS/MS analysis; type: ADME, organism-based; conditions: in vivo
MV4-11 [3] = assay: Antitumor activity against human MV4-11 cells xenografted in C57BL/6 mouse assessed as tumor growth inhibition at 200 mg/kg, administered twice daily for 23 days; type: functional, organism-based
In short: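 Mice bearing subcutaneous MV4-11 xenografts were treated for 23 days at 200 mg/kg twice daily. Tumor growth inhibition was assessed against control.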

Mus musculus [4] = assay: In vivo inhibition of DOT1L in C57BL/6 mouse xenografted with human MV4-11 cells assessed as reduction in H3K79 dimethylation at 200 mg/kg, administered twice daily for 23 days by ELISA relative to control; type: functional; conditions: 552 h
[5] = biological target: T1, Histone-lysine N-methyltransferase, H3 lysine-79 specific (Homo sapiens, UniProt Q8TEK3); assay: Inhibition of 0.5 nM DOT1L (2 to 416 residues) (unknown origin) using biotinylated nucleosome as substrate and [3H]SAM as co-factor preincubated for 30 mins followed by substrate and cofactor addition and measured after 90 mins by scintillation proximity assay
Target sequence in this assay (Q8TEK3 whole entry, the tested form may be a part): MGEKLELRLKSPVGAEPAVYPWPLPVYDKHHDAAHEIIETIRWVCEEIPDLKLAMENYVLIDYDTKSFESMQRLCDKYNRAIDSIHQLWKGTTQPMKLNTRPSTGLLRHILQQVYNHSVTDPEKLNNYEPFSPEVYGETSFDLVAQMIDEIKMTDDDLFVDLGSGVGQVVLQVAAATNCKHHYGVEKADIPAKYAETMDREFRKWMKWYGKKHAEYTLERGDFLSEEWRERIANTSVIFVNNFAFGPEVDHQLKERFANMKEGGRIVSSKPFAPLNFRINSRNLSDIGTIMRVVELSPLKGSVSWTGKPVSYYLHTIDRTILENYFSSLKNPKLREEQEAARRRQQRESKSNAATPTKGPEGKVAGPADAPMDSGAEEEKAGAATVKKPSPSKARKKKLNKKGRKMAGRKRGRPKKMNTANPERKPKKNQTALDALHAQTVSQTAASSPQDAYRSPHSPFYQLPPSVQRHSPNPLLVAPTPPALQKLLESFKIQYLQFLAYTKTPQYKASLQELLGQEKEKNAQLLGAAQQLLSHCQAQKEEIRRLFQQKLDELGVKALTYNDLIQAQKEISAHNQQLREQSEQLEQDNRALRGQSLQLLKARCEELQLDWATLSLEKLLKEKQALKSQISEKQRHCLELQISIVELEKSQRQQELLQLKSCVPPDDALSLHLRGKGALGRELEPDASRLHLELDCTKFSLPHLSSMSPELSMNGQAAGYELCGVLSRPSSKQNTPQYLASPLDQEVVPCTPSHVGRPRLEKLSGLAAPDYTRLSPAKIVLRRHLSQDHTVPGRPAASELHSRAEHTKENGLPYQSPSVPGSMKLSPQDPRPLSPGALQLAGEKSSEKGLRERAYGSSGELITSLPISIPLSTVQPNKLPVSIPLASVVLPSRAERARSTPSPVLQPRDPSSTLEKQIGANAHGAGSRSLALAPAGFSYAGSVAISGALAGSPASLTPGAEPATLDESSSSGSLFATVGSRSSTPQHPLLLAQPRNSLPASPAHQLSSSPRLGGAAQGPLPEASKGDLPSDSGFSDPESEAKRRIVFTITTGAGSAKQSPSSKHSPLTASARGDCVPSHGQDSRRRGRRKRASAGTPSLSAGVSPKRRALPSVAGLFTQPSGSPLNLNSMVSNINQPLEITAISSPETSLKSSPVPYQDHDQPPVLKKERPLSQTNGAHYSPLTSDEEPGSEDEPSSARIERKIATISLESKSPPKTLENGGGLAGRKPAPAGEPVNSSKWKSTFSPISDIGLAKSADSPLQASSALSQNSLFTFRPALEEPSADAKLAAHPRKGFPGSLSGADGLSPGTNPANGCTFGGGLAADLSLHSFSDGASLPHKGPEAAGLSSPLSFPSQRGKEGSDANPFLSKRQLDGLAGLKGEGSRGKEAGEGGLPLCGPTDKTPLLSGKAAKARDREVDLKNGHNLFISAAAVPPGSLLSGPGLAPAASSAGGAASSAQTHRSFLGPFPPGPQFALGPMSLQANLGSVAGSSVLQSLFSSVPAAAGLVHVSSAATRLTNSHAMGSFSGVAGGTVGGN

[6] = biological target: T1, Histone-lysine N-methyltransferase, H3 lysine-79 specific; assay: Inhibition of 0.05 nM DOT1L (2 to 416 residues) (unknown origin) using biotinylated nucleosome as substrate and [3H]SAM as co-factor preincubated for 30 mins followed by substrate and cofactor addition and measured after 180 mins by scintillation proximity assay
Target sequence in this assay (Q8TEK3 whole entry, the tested form may be a part): as above

[7] = biological target: T1, Histone-lysine N-methyltransferase, H3 lysine-79 specific; assay: Inhibition of DOT1L in human HeLa cells assessed as reduction in H3K79 dimethylation measured after 72 hrs by ELISA; type: cell-based
Target sequence in this assay (Q8TEK3 whole entry, looked up, the tested form may be a part): as the sequence (Q8TEK3 whole entry, the tested form may be a part) above

[8] = biological target: T1, Histone-lysine N-methyltransferase, H3 lysine-79 specific; assay: Inhibition of DOT1L in human MOLM13 cells assessed as reduction in HOXA9 gene expression incubated for 72 hrs by bright-glo luciferase reporter gene assay; type: cell-based
Target sequence in this assay (Q8TEK3 whole entry, looked up, the tested form may be a part): as the sequence (Q8TEK3 whole entry, the tested form may be a part) above

Mus musculus [9] = assay: In vivo inhibition of DOT1L in C57BL/6 mouse xenografted with human MV4-11 cells assessed as reduction in HOXA9 gene expression at 200 mg/kg, administered twice daily for 23 days by qPCR analysis; type: functional, organism-based
[10] = Oral bioavailability in Sprague-Dawley Crl:CD(SD) rat at 3 mg/kg measured upto 24 hrs by LC-MS/MS analysis; type: ADME, organism-based; conditions: in vivo
[11] = Intrinsic clearance in rat liver microsomes; type: ADME, Microsome; conditions: read-out: CLH
Mus musculus [12] = assay: In vivo inhibition of DOT1L in NOD-SCID mouse xenografted with human MV4-11 cells assessed as reduction in MEIS1 gene expression at 75 mg/kg, sc administered qd for 20 days by qPCR analysis; conditions: MV4-11, sc, 480 h
Mus musculus [13] = assay: In vivo inhibition of DOT1L in NOD-SCID mouse xenografted with human MV4-11 cells assessed as reduction in HOXA9 gene expression at 75 mg/kg, sc administered bid for 20 days by qPCR analysis; conditions: MV4-11, sc, 480 h
Mus musculus [14] = assay: In vivo inhibition of DOT1L in NOD-SCID mouse xenografted with human MV4-11 cells assessed as reduction in MEIS1 gene expression at 75 mg/kg, sc administered bid for 20 days by qPCR analysis; conditions: MV4-11, sc, 480 h
[15] = Lipophilicity, log D of the compound at pH 7.4; type: physicochemical; conditions: buffer
Mus musculus [16] = assay: In vivo inhibition of DOT1L in NOD-SCID mouse xenografted with human MV4-11 cells assessed as reduction in H3K79 dimethylation at 75 mg/kg, sc administered twice daily for 20 days
[17] = Drug uptake in C57BL/6 mouse at 50 mg/kg, sc administered twice daily for 7 days; type: ADME, organism-based; conditions: in vivo, 168 h
[18] = Toxicity in NOD-SCID mouse xenografted with human MV4-11 cells assessed as change in body weight at 75 mg/kg, sc administered qd for 20 days; conditions: in vivo, 480 h
Mus musculus [19] = assay: In vivo inhibition of DOT1L in NOD-SCID mouse xenografted with human MV4-11 cells assessed as reduction in HOXA9 gene expression at 75 mg/kg, sc administered qd for 20 days by qPCR analysis; conditions: MV4-11, sc, 480 h
[20] = Toxicity in NOD-SCID mouse xenografted with human MV4-11 cells assessed as change in body weight at 75 mg/kg, sc administered bid for 20 days; conditions: in vivo, 480 h
MV4-11 [21] = assay: Antitumor activity against human MV4-11 cells xenografted in NOD-SCID mouse assessed as tumor growth inhibition at 75 mg/kg, sc administered bid for 20 days; conditions: MV4-11, sc, 480 h, read-out: TGI
Mus musculus [22] = assay: In vivo inhibition of DOT1L in NOD-SCID mouse xenografted with human MV4-11 cells assessed as reduction in H3K79 dimethylation at 75 mg/kg, sc administered bid for 20 days
MV4-11 [23] = assay: Antitumor activity against human MV4-11 cells xenografted in NOD-SCID mouse assessed as tumor growth inhibition at 75 mg/kg, sc qd administered for 20 days
Mus musculus [24] = assay: In vivo inhibition of DOT1L in NOD-SCID mouse xenografted with human MV4-11 cells assessed as reduction in H3K79 dimethylation at 75 mg/kg, sc administered once daily for 20 days by ELISA
[25] = AUC (0 to 12 hrs) in C57BL/6 mouse at 100 mg/kg, po bid for 20 days; type: ADME, organism-based; set-up: dose 100 mg/kg, time < 12 hr, route oral; conditions: in vivo
Cytochrome P450 3A4 = Cytochrome P450 3A4 (Homo sapiens, UniProt P08684); assay: Induction of CYP3A4 in human hepatocytes; type: ADME, cell-based
[26] = Cmax in C57BL/6 mouse at 100 mg/kg, po bid for 20 days; type: ADME, organism-based; set-up: dose 100 mg/kg, route oral; conditions: in vivo
[27] = Cmax in C57BL/6 mouse at 100 mg/kg, po administered as single dose; type: ADME, organism-based; set-up: dose 100 mg/kg, route oral; conditions: in vivo
[28] = Induction of CYP3A4 in rat hepatocytes; type: ADME, cell-based
[29] = AUC (0 to 12 hrs) in C57BL/6 mouse at 100 mg/kg, po administered as single dose; type: ADME, organism-based; set-up: dose 100 mg/kg, time < 12 hr, route oral; conditions: in vivo
MV4-11 [30] = assay: Antitumor activity against human MV4-11 cells xenografted in sc dosed C57BL/6 mouse assessed as reduction in tumor growth at => MTD; type: functional, organism-based

Cytochrome P450 3A4, sequence (P08684 whole entry): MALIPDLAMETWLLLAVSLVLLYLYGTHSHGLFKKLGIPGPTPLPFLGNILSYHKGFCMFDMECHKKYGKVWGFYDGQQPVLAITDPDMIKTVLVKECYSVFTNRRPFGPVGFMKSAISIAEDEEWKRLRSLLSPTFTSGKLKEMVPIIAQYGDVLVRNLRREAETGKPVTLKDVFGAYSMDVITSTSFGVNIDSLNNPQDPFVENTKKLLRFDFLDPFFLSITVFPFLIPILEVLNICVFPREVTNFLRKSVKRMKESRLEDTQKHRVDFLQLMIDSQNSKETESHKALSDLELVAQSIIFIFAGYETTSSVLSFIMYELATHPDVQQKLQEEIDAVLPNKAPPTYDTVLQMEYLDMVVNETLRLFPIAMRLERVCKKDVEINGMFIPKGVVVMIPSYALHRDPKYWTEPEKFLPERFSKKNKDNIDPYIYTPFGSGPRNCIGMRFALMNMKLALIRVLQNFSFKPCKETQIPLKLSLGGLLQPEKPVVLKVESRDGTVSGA

SMILES: CS(=O)(=O)c1ccc(N[C@H](c2ccccn2)c2cccc(Cl)c2F)c(Nc2nccc(C(N)=O)n2)c1
inhibition (Mus musculus [1]): inactive
bioavailability [2]: 26%
TGI (MV4-11 [3]): inactive
inhibition in vivo at 200 mg/kg (Mus musculus [4]): 50%
IC50 [5]: 3.9 nM
IC50 [6]: 2.1 nM
ED50 [7]: 300 nM
ED50 [8]: 4500 nM
inhibition (Mus musculus [9]): inactive
bioavailability [10]: 36%

SMILES: CS(=O)(=O)c1ccc(N[C@H](c2ccccn2)c2cccc(Cl)c2F)c(Nc2ncccn2)c1
IC50 [5]: 97 nM
microsomal CLint [11]: 50 µL/min/mg

SMILES: CS(=O)(=O)c1ccc(N[C@@H](c2cccc(Cl)c2F)c2ncccc2F)c(Nc2ncccn2)c1
IC50 [5]: 16 nM

SMILES: COc1nc(Nc2cc(S(C)(=O)=O)ccc2N[C@@H](c2cccc3c2OC(F)(F)O3)c2ncccc2Cl)nc(OC)n1
IC50 [6]: 0.19 nM
ED50 [7]: 12 nM
ED50 [8]: 170 nM

SMILES: COc1nc(N)nc(Nc2cc(S(N)(=O)=O)ccc2N[C@@H](c2cccc3c2OC(F)(F)O3)c2ncccc2Cl)n1
inhibition in vivo at 75 mg/kg (Mus musculus [12]): 53%
inhibition in vivo at 75 mg/kg (Mus musculus [13]): 53%
inhibition in vivo at 75 mg/kg (Mus musculus [14]): 74%
logD [15]: 3.5
inhibition (Mus musculus [16]): Active
Drug uptake [17]: Active
Activity [18]: Non-Toxic
inhibition in vivo at 75 mg/kg (Mus musculus [19]): 25%
Activity [20]: Non-Toxic
IC50 [6]: 0.17 nM
inhibition in vivo at 75 mg/kg (MV4-11 [21]): 73%
inhibition (Mus musculus [22]): Active
ED50 [7]: 2.9 nM
TGI (MV4-11 [23]): inactive
inhibition (Mus musculus [24]): Active
ED50 [8]: 30 nM

SMILES: COc1nc(Nc2cc(S(C)(=O)=O)ccc2N[C@@H](c2cccc(Cl)c2F)c2ncccc2F)nc(OC)n1
AUC at 12 h [25]: 47 µM·h
Activity (Cytochrome P450 3A4): Active
Cmax [26]: 12 µM
Cmax [27]: 24 µM
IC50 [6]: 0.59 nM
Activity [28]: Active
AUC(0-t) at 12 h [29]: 216 µM·h
ED50 [7]: 43 nM

SMILES: CC(C)N(C[C@H]1O[C@@H](n2cnc3c(N)ncnc32)[C@H](O)[C@@H]1O)[C@H]1C[C@@H](CCc2nc3cc(C(C)(C)C)ccc3[nH]2)C1
Activity (MV4-11 [30]): inactive

Now from value to compound:

IC50 [5]: 4600 nM
SMILES: CS(=O)(=O)c1ccc(NC(c2cccc(Cl)c2)c2ccccn2)c([N+](=O)[O-])c1 (racemic)

IC50 [5]: 8500 nM
SMILES: NS(=O)(=O)c1ccc(NC(c2ccccc2)c2ccccc2)c([N+](=O)[O-])c1

IC50 [5]: 270 nM
microsomal CLint [11]: 553 µL/min/mg
SMILES: CS(=O)(=O)c1ccc(N[C@@H](c2cccc(Cl)c2)c2ccccn2)c(Nc2ncccn2)c1

IC50 [5]: 22800 nM
SMILES: CS(=O)(=O)c1ccc(N[C@H](c2cccc(Cl)c2)c2ccccn2)c(Nc2ncccn2)c1
